# Bioassay records from PubChem BioAssay.
# CYP2C19 inh: blocks human cytochrome P450 2C19; P33261; CYP2C19 Supersomes, luciferin-H EGE luminescence, 30 min; inhibition, % at 5 µM; 21% of 96,000 active; AID 778;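 active means CYP2C19 inhibition above a set limit at 5 µM in the primary screen, cut at about 50% in these data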
# Target sequence (P33261 whole entry, looked up): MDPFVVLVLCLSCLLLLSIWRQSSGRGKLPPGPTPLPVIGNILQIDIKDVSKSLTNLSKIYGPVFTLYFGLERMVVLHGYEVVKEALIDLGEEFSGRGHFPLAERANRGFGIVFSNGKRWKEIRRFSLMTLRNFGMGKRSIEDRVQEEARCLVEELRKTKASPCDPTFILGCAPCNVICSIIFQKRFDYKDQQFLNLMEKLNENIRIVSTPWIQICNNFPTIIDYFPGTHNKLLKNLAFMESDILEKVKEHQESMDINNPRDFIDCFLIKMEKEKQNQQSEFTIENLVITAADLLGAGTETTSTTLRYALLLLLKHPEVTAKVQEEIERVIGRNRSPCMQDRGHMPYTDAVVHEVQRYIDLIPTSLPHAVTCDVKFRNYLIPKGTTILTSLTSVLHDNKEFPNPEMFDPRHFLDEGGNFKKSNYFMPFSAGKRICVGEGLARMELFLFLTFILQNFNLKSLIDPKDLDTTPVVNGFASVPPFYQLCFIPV
# CYP2C9 inh: blocks human cytochrome P450 2C9 | CYP2C9 Supersomes, luciferin-H conversion, luminescence | P11712 | 20% of 96,000 active | inhibition, % at 5 µM;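 active means blocking of liver enzyme CYP2C9 beyond about 50% at 5 µM, limit read from the data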
# CYP2C9 activ: increases human cytochrome P450 2C9 activity; P11712; 1.4% of 96,000 active; activation factor at 5 µM; recombinant CYP2C9, luciferin-H conversion, luminescence; hits give high values; factor 1 = untreated enzyme, 0 = blocked;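 active means activation factor of 2 or more for CYP2C9 at a 5 µM dose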
# tolC growth inh: E. coli tolC mutant growth inhibition; E. coli BW25113 tolC mutant growth, OD615; growth inhibition, % at 10 µM (by protocol); 2.2% of 65,000 active; AID 573;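 active means growth inhibition at or above a cutoff equal to the mean over every tested compound plus 3 SD, cut at about 60% in these data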;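 further: growth measured after 20 h incubation at 37 °C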
#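 signal = optical density read at 615 nm | test system = E. coli ΔtolC::kan strain BW25113 | timing = 20 h compound exposure of bacteria at 37 °C | buffer or medium = LB medium plus 50 µg/mL kanamycin | compound dosing = 10 µM final, single dose | evaluation = % inhibition of E. coli growth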
# CYP2C19 act: increases human CYP2C19 enzyme activity; P33261; recombinant CYP2C19, luciferin-H EGE luminescence; hits give high values; 0 = fully inhibited enzyme, 1 = untreated enzyme; activation factor at 5 µM; 96,000 tested, under 10 active; AID 1025;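 active means activation factor of at least 2 at 5 µM in the primary screen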
# Ecoli WT expand: blocks growth of wild type E. coli BW25113; OD600 absorbance; growth inhibition, % at 100 µM; 0.15% of 98,000 active;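 active means growth inhibition above about 50% at one test dose, limit read from the data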;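 further: growth measured after 20 h incubation at 37 °C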
# Hits are given with their value; . = inactive; / = not tested or not shown. Hits are enriched below; roughly 29% of the tested compounds scored in any of these assays.
SMILES,CYP2C19 inh,CYP2C9 inh,CYP2C9 activ,tolC growth inh,CYP2C19 act,Ecoli WT expand
COC(=O)CSC1=C(C#N)C(c2ccc(F)cc2)CC(=O)N1 (stereo not drawn),72,90,.,.,.,.
Cc1ccc(NC(=O)CCSc2nc(C)cc(C)n2)cc1,.,.,.,/,.,.
CCOC(=O)c1c(C)[nH]c(C)c1C(=O)COC(=O)c1ccc(Cl)c(S(=O)(=O)NCc2ccccc2)c1,82,80,.,/,.,.
O=C(OC(C(=O)O)C(OC(=O)c1ccccc1)C(=O)NCc1ccccc1)c1ccccc1 (stereo not drawn),.,.,.,/,.,.
CCOCC(=O)Nc1ccc2c(c1)OCCO2,.,.,.,.,.,.
O=C1c2ccccc2C2(c3ccccc3)NCCN12 (stereo not drawn),.,.,.,.,.,.
CC(=O)Oc1ccc(NC(=O)CSc2ccccc2)cc1,69,53,.,.,.,.
O=C1CNC(=O)N1CC(=O)N1CCCc2ccccc21,.,.,.,/,.,.
CNC(=O)c1ccccc1F,.,.,.,/,.,.
COc1ccc(NC(=O)CCN2CCN(S(=O)(=O)c3cc(Cl)ccc3OC)CC2)cc1,97,65,.,.,.,.
COc1ccc(CN(C)CCc2ccccn2)cc1OC,/,/,/,.,/,/
COCCCNC(=O)c1c(-c2ccccc2)noc1C,.,.,.,.,.,.
CNC(=O)COC(=O)c1ccccc1Oc1ccccc1,.,.,.,/,.,.
COC(=O)c1ccccc1NC(=O)N1c2ccccc2CC1C (stereo not drawn),.,.,.,95,.,.
CCCCn1c(N)c(N(CC(C)C)C(=O)CN(C)Cc2cccc(OC)c2)c(=O)[nH]c1=O,56,.,.,/,.,.
Cc1occc1-c1nnc(SCC(=O)c2ccc(Cl)cc2)n1CC1CCCO1 (stereo not drawn),.,.,.,.,.,.
CCCc1nc2ccccc2n1CCOc1ccccc1,61,.,.,/,.,.
COc1ccc(C(c2nnnn2C2CCCC2)N2CCC(C)CC2)cc1 (stereo not drawn),82,69,.,.,.,.
O=C(c1ccccc1NS(=O)(=O)c1ccc(Br)s1)N1CCCC1,69.4,.,.,.,.,.
C=CCN1C(=O)/C(=C2/Sc3ccccc3N2C)SC1=Nc1ccccc1C,.,55.5,.,/,.,.
CC(=O)Nc1ccc(S(=O)(=O)NC2=C(N3CCN(Cc4ccccc4)CC3)C(=O)c3ccccc3C2=O)cc1,76,80,.,/,.,.
Nc1c(C(=O)OCC2CCCO2)c2nc3ccccc3nc2n1C1CCCC1 (stereo not drawn),.,55,.,.,.,.
COC(=O)c1cccc(NC(=O)C2C3CCC(C3)C2C(=O)O)c1 (stereo not drawn),.,.,.,.,.,.
O=c1c2ccccc2n(Cc2ccc(Cl)cc2)c(=O)n1Cc1ccco1,/,/,/,.,/,.
CCC(C)c1c(O)nc(SCC(=O)Nc2ccccc2)[nH]c1=O (stereo not drawn),73,76,.,/,.,.
SMILES,CYP2C19 inh,CYP2C9 inh,CYP2C9 activ,tolC growth inh,CYP2C19 act,Ecoli WT expand
CCC(Sc1nc2cc3c(cc2c(=O)n1Cc1ccco1)OCO3)C(=O)Nc1ccccc1OC (stereo not drawn),.,.,.,.,.,.
CCCCOC(=O)c1ccc(NC(=O)CSc2nncn2C)cc1,.,.,.,.,.,.
O=C(Cc1cccs1)N1CCCC(c2nc3c(nnn3Cc3cccc(Cl)c3)c(=O)[nH]2)C1 (stereo not drawn),66.1,95.8,.,.,.,.
CCN(C(=O)CN1CCCc2ccccc21)c1c(N)n(Cc2ccccc2)c(=O)[nH]c1=O,.,.,.,.,.,/
Cc1ccc(NC(=O)CSCc2c(C)noc2C)cc1C,94,.,.,.,.,.
CCC(=O)N(CCC(Cc1ccccc1)c1ccc2c(c1)OCO2)Cc1ccccc1F (stereo not drawn),96,96,.,/,.,.
CC1Cc2ccccc2N1C(=O)Cn1c(=O)oc2cc(S(=O)(=O)N3CCCCC3)ccc21 (stereo not drawn),52.5,64.9,.,.,.,.
Cc1nccn1Cc1cccc2ccccc12,51,.,.,/,.,.
CCOC(=O)c1c(NC(=O)CSc2nnc(-c3ccccc3)o2)sc(C(C)=O)c1C,.,75,.,/,.,.
COc1cc(C(=O)N(Cc2cccnc2)Cc2cc3cc4c(cc3[nH]c2=O)OCCO4)cc(OC)c1OC,.,.,.,/,.,.
CCn1c(SCC(=O)c2ccccc2)nnc1-c1ccoc1C,97,54,.,.,.,.
Cc1nc(OCc2ccccc2)c2sc3nc4c(cc3c2n1)COC(C)(C)C4,.,.,.,/,.,.
CC(C)Cn1c(SCC(=O)NC(=O)NC2CCCC2)nc2ccccc21,.,.,.,.,.,.
Cc1ccc(CSCCNC(=O)CSCc2ccc([N+](=O)[O-])cc2)cc1,58,75,.,/,.,.
O=S(=O)(NC1CCCC1)c1ccc(S(=O)(=O)N2CCN(c3ccccc3)CC2)cc1,.,.,.,/,.,.
O=C(O)CCC(NS(=O)(=O)c1ccc(-c2ccccc2)cc1)C(=O)O (stereo not drawn),.,.,.,.,.,.
CC1CCCC(C)N1C(=O)c1cc(-c2cccs2)on1 (stereo not drawn),/,/,/,.,/,.
COc1cc(C2Nc3cc(Cl)c(S(N)(=O)=O)cc3S(=O)(=O)N2)ccc1OCc1ccccc1 (stereo not drawn),66,70,.,/,.,.
CCOc1ccc2nc(NC(=O)C(CC)Sc3nc(C)cc(=O)[nH]3)sc2c1 (stereo not drawn),.,68,.,67,.,.
O=C(Cc1ccc(-n2cccc2)cc1)N1CCN(c2ccccc2F)CC1,.,63.3,.,.,.,.
CCOc1ccc(OCC)c(NC(=O)CN(c2ccc(C)cc2)S(=O)(=O)c2c(C)noc2C)c1,.,92,.,.,.,.
CCOC(=O)C1=C(CC)Nc2ccccc2N=C1NC(=O)c1cc(S(=O)(=O)N(C)C)ccc1Cl,.,68,.,/,.,.
CCOC(=O)C(NC(=O)CC)(Nc1cc(C)on1)C(F)(F)F (stereo not drawn),.,.,.,.,.,.
Cc1cc(C)cc(OCC(=O)Nc2ccc(N3CCCC3)cc2)c1,.,.,.,.,.,.
CCOc1ccc(CCNC(=O)COC(=O)c2ccco2)cc1OCC,52,69,.,/,.,.
Cc1ccc(NC2=Nc3ccccc3CC2)cc1,83.7,.,.,/,.,.
FC(F)(F)c1cnc(-n2cc[nH]c2=S)c(Cl)c1,.,.,.,/,.,.
